# Test results as given in ChEMBL document CHEMBL3102798, “Stapled Vasoactive Intestinal Peptide (VIP) Derivatives Improve VPAC2 Agonism and Glucose-Dependent Insulin Secretion” (ACS Med Chem Lett, 2013).
# Activity calls are given as the source filed them. The calls are words filed in the database; no cut-off is given here. Bridge positions count the residues as written; N and C are the ends. Peptide text beside a SMILES is read from it.
# Tests used:
# [1] = Apparent passive permeability across apical to basolateral side in human Caco2 cells at 10 uM after 30 to 60 mins by LC/MS analysis; assay type: ADME, cell-based; conditions: Caco-2
# [2] = Stability of the compound in phosphate buffer assessed as compound remaining at pH 7.4 after 15 mins by LC-MS-MS analysis in presence of trypsin; assay type: ADME; conditions: phosphate buffer with trypsin, read-out: Stability
# [3] = Half life in human at 3.3 pmol/kg/min, iv administered as infusion; assay type: ADME, organism-based; conditions: in vivo
# Pancreatic islet [4] = assay: Induction of 8 mM glucose-induced insulin secretion in Han Wistar rat pancreatic islets at 1 to 100 nM after 2 hrs by HTRF assay; assay type: functional
# Method in brief: (§1)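 Isolated rat pancreatic islets were incubated with peptide in 8 mM glucose, and insulin secretion was measured. Data are mean ±SE (n > 3), and significance was tested against vehicle-treated samples.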
# Pancreatic islet [5] = assay: Induction of 8 mM glucose-induced insulin secretion in Han Wistar rat pancreatic islets at 100 nM after 2 hrs by HTRF assay; assay type: functional; method in brief: as §1
# [6] = molecular target: T1, Vasoactive intestinal polypeptide receptor 2 (Homo sapiens, UniProt P41587); assay: Agonist activity at human VPAC2 expressed in CHO Flp-in cells assessed as accumulation of cAMP after 30 mins by TR-FRET assay; assay type: functional, cell-based
# T1 sequence (P41587 whole entry): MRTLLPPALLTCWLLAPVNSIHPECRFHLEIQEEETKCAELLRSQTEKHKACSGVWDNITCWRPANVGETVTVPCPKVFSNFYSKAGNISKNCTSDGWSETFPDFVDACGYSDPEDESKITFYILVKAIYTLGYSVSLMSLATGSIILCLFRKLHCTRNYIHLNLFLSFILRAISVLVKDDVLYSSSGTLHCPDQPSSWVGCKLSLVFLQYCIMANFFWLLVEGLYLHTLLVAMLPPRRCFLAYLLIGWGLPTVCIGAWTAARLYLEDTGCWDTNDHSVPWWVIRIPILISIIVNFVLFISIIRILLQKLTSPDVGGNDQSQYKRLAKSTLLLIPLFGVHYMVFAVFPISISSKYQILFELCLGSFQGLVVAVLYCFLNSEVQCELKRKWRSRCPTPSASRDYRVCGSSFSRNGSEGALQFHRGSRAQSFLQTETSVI
# Pancreatic islet [7] = assay: Induction of 8 mM glucose-induced insulin secretion in Han Wistar rat pancreatic islets at 10 to 100 nM after 2 hrs by HTRF assay; assay type: functional; method in brief: as §1
# Pancreatic islet [8] = assay: Induction of 8 mM glucose-induced insulin secretion in Han Wistar rat pancreatic islets after 2 hrs by HTRF assay; assay type: functional
# Method in brief: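 Isolated rat pancreatic islets were incubated with 8 mM glucose plus peptide over a range of concentrations, and secreted insulin was measured. Data are mean (±SE), n > 3, and were compared with vehicle-treated samples (p < 0.05, 0.01, 0.001).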
Compound,Papp A→B at 10 µM [1],remaining at 0.25 h [2],EC50 [6],also measured
CC[C@H](C)[C@H](NC(=O)[C@H](CO)NC(=O)[C@H](CC(N)=O)NC(=O)[C@H](CC(C)C)NC(=O)[C@H](Cc1ccc(O)cc1)NC(=O)[C@H](CCCCN)NC(=O)[C@H](CCCCN)NC(=O)[C@@H](NC(=O)[C@H](C)NC(=O)[C@H](CCSC)NC(=O)[C@H](CCC(N)=O)NC(=O)[C@H](CCCCN)NC(=O)[C@H](CCCN=C(N)N)NC(=O)[C@H](CC(C)C)NC(=O)[C@H](CCCN=C(N)N)NC(=O)[C@@H](NC(=O)[C@H](Cc1ccc(O)cc1)NC(=O)[C@H](CC(N)=O)NC(=O)[C@H](CC(=O)O)NC(=O)[C@@H](NC(=O)[C@H](Cc1ccccc1)NC(=O)[C@@H](NC(=O)[C@H](C)NC(=O)[C@H](CC(=O)O)NC(=O)[C@H](CO)NC(=O)[C@@H](N)Cc1c[nH]cn1)C(C)C)[C@@H](C)O)[C@@H](C)O)C(C)C)C(=O)N[C@@H](CC(C)C)C(=O)N[C@@H](CC(N)=O)C(N)=O,< 0.1 ×10⁻⁶ cm/s,0.5%,,half-life [3]: < 1 min
H-HSDAVFTDNYTRLRKQIAVKKYLNSILNGK-OH,,,,Activity (Pancreatic islet [4]): Active
C=CCCC[C@](C)(NC(=O)[C@H](CCC(N)=O)NC(=O)[C@H](CCCCN)NC(=O)[C@H](CCCNC(=N)N)NC(=O)[C@](C)(CCCC=C)NC(=O)[C@H](CCCNC(=N)N)NC(=O)[C@@H](NC(=O)[C@H](Cc1ccc(O)cc1)NC(=O)[C@H](CC(N)=O)NC(=O)[C@H](CC(=O)O)NC(=O)[C@@H](NC(=O)[C@H](Cc1ccccc1)NC(=O)[C@@H](NC(=O)[C@H](C)NC(=O)[C@H](CC(=O)O)NC(=O)[C@H](CO)NC(=O)[C@@H](N)Cc1cnc[nH]1)C(C)C)[C@@H](C)O)[C@@H](C)O)C(=O)N[C@@H](C)C(=O)N[C@H](C(=O)N[C@@H](CCCCN)C(=O)N[C@@H](CCCCN)C(=O)N[C@@H](Cc1ccc(O)cc1)C(=O)N[C@@H](CC(C)C)C(=O)N[C@@H](CC(N)=O)C(=O)N[C@@H](CO)C(=O)N[C@H](C(=O)N[C@@H](CC(C)C)C(=O)N[C@@H](CC(N)=O)C(=O)NCC(=O)N[C@@H](CCCCN)C(=O)O)[C@@H](C)CC)C(C)C,,,,Activity (Pancreatic islet [5]): Active
CC[C@H](C)[C@H](NC(=O)[C@H](CO)NC(=O)[C@H](CC(N)=O)NC(=O)[C@H](CC(C)C)NC(=O)[C@H](Cc1ccc(O)cc1)NC(=O)[C@@H]1CCCCNC(=O)CC[C@H](NC(=O)[C@H](CCC(N)=O)NC(=O)[C@H](CCCCN)NC(=O)[C@H](CCCNC(=N)N)NC(=O)[C@H](CC(C)C)NC(=O)[C@H](CCCNC(=N)N)NC(=O)[C@@H](NC(=O)[C@H](Cc2ccc(O)cc2)NC(=O)[C@H](CC(N)=O)NC(=O)[C@H](CC(=O)O)NC(=O)[C@@H](NC(=O)[C@H](Cc2ccccc2)NC(=O)[C@@H](NC(=O)[C@H](C)NC(=O)[C@H](CC(=O)O)NC(=O)[C@H](CO)NC(=O)[C@@H](N)Cc2cnc[nH]2)C(C)C)[C@@H](C)O)[C@@H](C)O)C(=O)N[C@@H](C)C(=O)N[C@@H](C(C)C)C(=O)N[C@@H](CCCCN)C(=O)N1)C(=O)N[C@@H](CC(C)C)C(=O)N[C@@H](CC(N)=O)C(=O)NCC(=O)N[C@@H](CCCCN)C(=O)O (H-HSDAVFTDNYTRLRKQEAVKKYLNSILNGK-OH; lactam 17-21),< 0.1 ×10⁻⁶ cm/s,0.4%,0.1 nM,Activity (Pancreatic islet [7]): Active
H-HSDAVFTDNYTRLRKQEAVKKYLNSILNGK-OH,< 0.1 ×10⁻⁶ cm/s,0.9%,0.38 nM,Activity (Pancreatic islet [5]): Active
CC[C@H](C)[C@H](NC(=O)[C@H](CO)NC(=O)[C@H](CC(N)=O)NC(=O)[C@H](CC(C)C)NC(=O)[C@H](Cc1ccc(O)cc1)NC(=O)[C@H](CCCCN)NC(=O)[C@H](CCCCN)NC(=O)[C@@H](NC(=O)[C@H](C)NC(=O)[C@]1(C)CCCC/C=C\CCCC[C@](C)(NC(=O)[C@H](CCCNC(=N)N)NC(=O)[C@@H](NC(=O)[C@H](Cc2ccc(O)cc2)NC(=O)[C@H](CC(N)=O)NC(=O)[C@H](CC(=O)O)NC(=O)[C@@H](NC(=O)[C@H](Cc2ccccc2)NC(=O)[C@@H](NC(=O)[C@H](C)NC(=O)[C@H](CC(=O)O)NC(=O)[C@H](CO)NC(=O)[C@@H](N)Cc2cnc[nH]2)C(C)C)[C@@H](C)O)[C@@H](C)O)C(=O)N[C@@H](CCCNC(=N)N)C(=O)N[C@@H](CCCCN)C(=O)N[C@@H](CCC(N)=O)C(=O)N1)C(C)C)C(=O)N[C@@H](CC(C)C)C(=O)N[C@@H](CC(N)=O)C(=O)NCC(=O)N[C@@H](CCCCN)C(=O)O,< 0.1 ×10⁻⁶ cm/s,1.5%,0.049 nM,Activity (Pancreatic islet [7]): Active
CC[C@H](C)[C@H](NC(=O)[C@H](CO)NC(=O)[C@H](CC(N)=O)NC(=O)[C@H](CC(C)C)NC(=O)[C@H](Cc1ccc(O)cc1)NC(=O)[C@H](CCCCN)NC(=O)[C@H](CCCCN)NC(=O)[C@@H](NC(=O)[C@H](C)NC(=O)[C@H](CCSC)NC(=O)[C@H](CCC(N)=O)NC(=O)[C@H](CCCCN)NC(=O)[C@H](CCCNC(=N)N)NC(=O)[C@H](CC(C)C)NC(=O)[C@H](CCCNC(=N)N)NC(=O)[C@@H](NC(=O)[C@H](Cc1ccc(O)cc1)NC(=O)[C@H](CC(N)=O)NC(=O)[C@H](CC(=O)O)NC(=O)[C@@H](NC(=O)[C@H](Cc1ccccc1)NC(=O)[C@@H](NC(=O)[C@H](C)NC(=O)[C@H](CC(=O)O)NC(=O)[C@H](CO)NC(=O)[C@@H](N)Cc1cnc[nH]1)C(C)C)[C@@H](C)O)[C@@H](C)O)C(C)C)C(=O)N[C@@H](CC(C)C)C(=O)N[C@@H](CC(N)=O)C(=O)O,,,,Activity (Pancreatic islet [8]): Dose-dependent effect
CC[C@H](C)[C@H](NC(=O)[C@H](Cc1ccccc1)NC(=O)[C@H](CCC(=O)O)NC(=O)[C@H](CCCCN)NC(=O)[C@H](C)NC(=O)[C@H](C)NC(=O)[C@H](CCC(N)=O)NC(=O)CNC(=O)[C@H](CCC(=O)O)NC(=O)[C@H](CC(C)C)NC(=O)[C@H](Cc1ccc(O)cc1)NC(=O)[C@H](CO)NC(=O)[C@H](CO)NC(=O)[C@@H](NC(=O)[C@H](CC(=O)O)NC(=O)[C@H](CO)NC(=O)[C@@H](NC(=O)[C@H](Cc1ccccc1)NC(=O)[C@@H](NC(=O)CNC(=O)[C@H](CCC(=O)O)NC(=O)[C@H](C)NC(=O)[C@@H](N)Cc1c[nH]cn1)[C@@H](C)O)[C@@H](C)O)C(C)C)C(=O)N[C@@H](C)C(=O)N[C@@H](Cc1c[nH]c2ccccc12)C(=O)N[C@@H](CC(C)C)C(=O)N[C@H](C(=O)N[C@@H](CCCCN)C(=O)NCC(=O)N[C@@H](CCCN=C(N)N)C(=O)NCC(=O)O)C(C)C,,,,Activity (Pancreatic islet [8]): Dose-dependent effect
